# Results as given in ChEMBL document CHEMBL4219164, “Design, synthesis and biological evaluation of novel 3-substituted pyrazolopyrimidine derivatives as potent Bruton's tyrosine kinase (BTK) inhibitors” (Bioorg Med Chem, 2018).
# How the values were obtained:
# [1] = target: Tyrosine-protein kinase BTK (Homo sapiens, UniProt Q06187); experiment: Inhibition of full length human N-terminal GST-tagged BTK (2 to 659 residues) expressed in baculovirus expression system using biotinylated substrate after 50 mins by HTRF assay
# Sequence of Tyrosine-protein kinase BTK (Q06187 whole entry, the tested form may be a part): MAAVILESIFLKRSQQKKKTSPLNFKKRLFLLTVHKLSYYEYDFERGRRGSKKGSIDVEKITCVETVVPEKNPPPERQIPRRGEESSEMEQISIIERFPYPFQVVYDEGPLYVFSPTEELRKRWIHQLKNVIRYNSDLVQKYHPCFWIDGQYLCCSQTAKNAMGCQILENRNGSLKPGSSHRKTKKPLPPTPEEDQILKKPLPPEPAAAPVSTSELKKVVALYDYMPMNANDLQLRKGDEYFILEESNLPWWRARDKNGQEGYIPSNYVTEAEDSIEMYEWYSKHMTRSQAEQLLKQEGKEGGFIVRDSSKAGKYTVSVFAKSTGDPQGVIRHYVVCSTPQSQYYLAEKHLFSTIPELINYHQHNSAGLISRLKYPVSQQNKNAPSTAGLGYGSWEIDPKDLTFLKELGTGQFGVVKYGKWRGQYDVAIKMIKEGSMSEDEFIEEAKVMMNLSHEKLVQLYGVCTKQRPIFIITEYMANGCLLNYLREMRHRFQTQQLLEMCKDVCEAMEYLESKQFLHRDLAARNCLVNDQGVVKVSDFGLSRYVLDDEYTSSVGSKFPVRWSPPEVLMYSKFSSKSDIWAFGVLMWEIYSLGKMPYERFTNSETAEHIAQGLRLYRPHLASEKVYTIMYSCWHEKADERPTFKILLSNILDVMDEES
# Raji = experiment: Antiproliferative activity against human Raji cells after 48 hrs by CCK8-based assay; type: functional, cell-based
# How it was run: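 CCK-8 viability readout. Cells were seeded at 2000–3000 per well and held 24 h at 37 °C in 5% CO2, then exposed to compound at five concentrations within 1.25–40 μM, each in triplicate. CCK-8 was added for a further 1–4 h and absorbance read at 450 nm, with cell number set to give 0.5–1.2. IC50 was taken as the mean of at least three experiments.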
# Ramos = experiment: Antiproliferative activity against human Ramos cells after 48 hrs by CCK8-based assay; type: functional, cell-based
IC50 [1],IC50 (Raji),IC50 (Ramos),Structure (SMILES)
0.0896 µM,–,–,C=CC(=O)N1CCC[C@@H](n2nc(C#CCOc3ccc(OC)cc3)c3c(N)ncnc32)C1
0.0222 µM,–,–,C=CC(=O)N1CCC[C@@H](n2nc(CCCOc3ccccc3)c3c(N)ncnc32)C1
0.0181 µM,2.28 µM,> 40 µM,C=CC(=O)N1CCC[C@@H](n2nc(C#CCOc3cccc(Cl)c3)c3c(N)ncnc32)C1
0.0113 µM,–,–,C=CC(=O)N1CCC[C@@H](n2nc(/C=C/COc3ccccc3)c3c(N)ncnc32)C1
0.0492 µM,–,–,C=CC(=O)N1CCC[C@@H](n2nc(C#CCOc3ccccc3C)c3c(N)ncnc32)C1
0.011 µM,2.72 µM,37.2 µM,C=CC(=O)N1CCC[C@@H](n2nc(C#CCSc3ccccc3)c3c(N)ncnc32)C1
0.00795 µM,1.8 µM,8.91 µM,C=CC(=O)N1CCC[C@@H](n2nc(C#CCOc3ccccc3)c3c(N)ncnc32)C1
0.102 µM,–,–,C=CC(=O)N1CCC[C@@H](n2nc(C#CCc3ccccc3)c3c(N)ncnc32)C1
0.209 µM,–,–,C=CC(=O)N1CCC[C@@H](n2nc(C#CCOc3cccc(C(F)(F)F)c3)c3c(N)ncnc32)C1
0.0269 µM,–,–,C=CC(=O)N1CCC[C@@H](n2nc(C#CCOc3ccc(C)cc3)c3c(N)ncnc32)C1
0.0181 µM,> 40 µM,18.2 µM,C=CC(=O)N1CCC[C@@H](n2nc(C#CCNc3ccccc3)c3c(N)ncnc32)C1
0.00984 µM,1.69 µM,> 40 µM,C=CC(=O)N1CCC[C@@H](n2nc(C#CCOc3cccc(OC)c3)c3c(N)ncnc32)C1
0.0208 µM,–,–,C=CC(=O)N1CCC[C@@H](n2nc(C#CCOc3cccc(C)c3)c3c(N)ncnc32)C1
0.0454 µM,–,–,C=CC(=O)N1CCC[C@@H](n2nc(C#CCOc3cccc(C(C)C)c3)c3c(N)ncnc32)C1
0.0159 µM,1.62 µM,> 40 µM,C=CC(=O)N1CCC[C@@H](n2nc(C#CCCc3ccccc3)c3c(N)ncnc32)C1
0.0398 µM,–,–,C=CC(=O)N1CCC[C@@H](n2nc(C#CCCOc3ccccc3)c3c(N)ncnc32)C1
0.0382 µM,–,–,C=CC(=O)N1CCC[C@@H](n2nc(C#CCOc3ccccc3OC)c3c(N)ncnc32)C1
0.0232 µM,> 40 µM,14.6 µM,C=CC(=O)N1CCC[C@@H](n2nc(/C=C\COc3ccccc3)c3c(N)ncnc32)C1

Structure (SMILES),IC50 [1],IC50 (Raji),IC50 (Ramos)
C=CC(=O)N1CCC[C@@H](n2nc(-c3ccc(Oc4ccccc4)cc3)c3c(N)ncnc32)C1 [IBRUTINIB],–,1.49 µM,–
